Published values of several laboratories.
Each line is one published result; the experiments were not run side by side.
Observed: cell growth or viability

Compound | cell line | test | setting | measurement | value
COc1cc(N2CCC(N3CCN(C)CC3)CC2)ccc1Nc1ncc(Cl)c(Nc2ccccc2P(C)(C)=O)n1 | BaF3 |  | 72 h | GI50 | 2100 nM
C=CC(=O)N1CCC[C@@H](n2nc(-c3ccc(Oc4ccccc4)cc3)c3c(N)ncnc32)C1 | NALM-6 | ATP luminescence | 72 h | GI50 | 2800 nM
CNC(=O)c1ccccc1Sc1ccc2c(N)n[nH]c2c1 | BaF3 | CCK-8 |  | GI50 | 7900 nM
CNC(=O)c1cc(Oc2ccc(NC(=O)Nc3ccc(Cl)c(C(F)(F)F)c3)c(F)c2)ccn1 | BaF3 | ATP luminescence | 72 h | GI50 | 1820 nM
COc1ccc(-c2ccc(-c3ccc(C(=N)N)nc3)s2)cc1 | SF-268 | SRB |  | GI50 | 1760 nM
COc1ccc(NC(=O)Nc2ccc(OCc3ncc(C)c(OC)c3C)cc2)cc1 | L02 | MTT | 72 h | IC50 | > 100000 nM
CC(C)(C)n1ncc2c(Nc3ccc(OC(F)(F)F)cc3)ncnc21 | BaF3 | ATP luminescence |  | EC50 | > 10000 nM
O=C(N/N=C/c1c(O)ccc2ccccc12)c1cc(-c2ccc3ccccc3c2)n[nH]1 | WM-115 | MTS | 72 h | IC50 | 1800 nM
O=C1Nc2ccccc2C1=NNc1nnc2n1N=C(c1ccccc1)CS2 | SF-268 | SRB | 10 µM | inhibition | 31%
COc1ccccc1S(=O)(=O)Nc1ccc2c(c1)CN(C)C(=O)N2 | NALM-6 | ATP luminescence |  | GI50 | 8000 nM
COc1ccc(NC(=O)Nc2ccc(OCc3nccc(OCC(F)(F)F)c3C)cc2)cc1 | L02 | MTT | 72 h | IC50 | > 100000 nM
Nc1n[nH]c2cc(I)ccc12 | BaF3 | CCK-8 |  | GI50 | > 10000 nM
COc1ccnc(COc2ccc(NC(=O)Nc3cccc(C(F)(F)F)c3)cc2)c1OC | L02 | MTT | 72 h | IC50 | > 100000 nM
COc1cc(-c2ccc(-c3ccc(C(=N)N)nc3)s2)cc(OC)c1OC | SF-268 | SRB |  | GI50 | 14600 nM
CNC(=O)c1ccccc1Sc1ccc2c(/C=C/c3ccccn3)n[nH]c2c1 | BaF3 | ATP luminescence | 72 h | GI50 | 1310 nM
COc1cccc(Oc2ccccc2NC(=O)CNC(=O)c2cccc3ccccc23)c1 | SF-268 | SRB | 48 h | GI50 | 550 nM
Oc1ccc(Nc2nc(-c3ccc(Cl)cc3)cs2)cc1 | WM-115 | MTS | 48 h | IC50 | 23800 nM
